# Data published in ChEMBL document CHEMBL1152329, “The marine sponge Diacarnus bismarckensis as a source of peroxiterpene inhibitors of Trypanosoma brucei, the causative agent of sleeping sickness” (J Nat Prod, 2009).
# How the values were obtained:
# Assay type in all cases: functional, organism-based
# [1] = system: Trypanosoma brucei brucei; test: Antitrypanosomal activity against Trypanosoma brucei brucei 221 after 48 hrs; conditions: Trypanosoma brucei, 221, 48 h
# Method in brief: (§1)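 T. brucei brucei strain 221 cultured in complete HMI-9 with 10% FBS, 10% Serum Plus and penicillin/streptomycin; seeded at 1×10^5 per mL and exposed to test samples delivered in 10% DMSO for 48 h at 37 °C, 5% CO2. Vehicle wells served as 0% inhibition and 1 mM thimerosal stock as 100%. Viability read as ATP bioluminescence after CellTiter-Glo lysis.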
# [2] = system: Trypanosoma brucei rhodesiense; test: Antitrypanosomal activity against Trypanosoma brucei rhodesiense STIB 900
# [3] = system: Trypanosoma brucei rhodesiense; test: Antitrypanosomal activity against Trypanosoma brucei rhodesiense trypomastigotes after 72 hrs
# Trypanosoma brucei = test: Antitrypanosomal activity against Trypanosoma brucei; method in brief: as §1
Structure (SMILES),IC50 [1],further results
C=C1CCCC(C)(C)C1CC[C@]1(C)CC[C@@H]([C@@H](C)C(=O)OC)OO1 (stereo partly specified),2 µg/mL,
CC(C)(N)CNC(=O)CC1CC[C@]2(CC1)OC[C@]1(O2)C2CC3CC(C2)CC1C3 (stereo partly specified),,IC50 [2]: 0.9 µg/mL
COC(=O)[C@H](C)[C@H]1CC[C@@](C)(CC/C=C(\C)CCC(=O)C(C)(C)CCCC(C)=O)OO1,5 µg/mL,
C=C1CCC[C@@H]2[C@@](C)(CC[C@]3(C)CC[C@H]([C@@H](C)C(=O)OC)OO3)[C@H](C)CC[C@@]12C,2 µg/mL,
C=C1CCC[C@@H]2[C@@](C)(CC[C@]3(C)CC[C@H]([C@@H](C)C(=O)O)OO3)[C@H](C)CC[C@@]12C,1 µg/mL,
CC1=C(CC/C(C)=C/CC[C@]2(C)CC[C@H]([C@@H](C)C(=O)O)OO2)C(C)(C)CCC1,0.9 µg/mL,
COC(=O)[C@H](C)[C@@H]1CC[C@@](C)(CC/C=C(\C)CCC(=O)C(C)(C)CCCC(C)=O)OO1,3 µg/mL,
COC(=O)[C@H](C)[C@H](O)CC[C@](C)(O)CCCC(C)CCC(=O)C(C)(C)CCCC(C)=O (stereo partly specified),> 25 µg/mL,
CC(=O)CCCC(C)(C)C(=O)CC/C(C)=C/CC[C@]1(C)CC[C@H]([C@@H](C)C(=O)O)OO1 [(+)-MUQUBILONE B],2 µg/mL,
C[C@@H]1CC[C@H]2[C@@H](C)C(=O)O[C@@H]3O[C@@]4(C)CC[C@@H]1[C@]32OO4 [ARTEMISININ],,IC50 [3]: 6 µg/mL; IC50 [2]: 25 µg/mL
ClCCl [METHYLENE CHLORIDE],,IC50 (Trypanosoma brucei): 0.3 µg/mL
CC(C)(N)CNC(=O)C[C@H]1CC[C@]2(CC1)OO[C@]1(O2)C2CC3CC(C2)CC1C3 [OZ277],,IC50 [2]: 0.6 µg/mL
N=C(N)c1ccc(OCCCCCOc2ccc(C(=N)N)cc2)cc1 [PENTAMIDINE],,IC50 [3]: 0.4 µg/mL
C=C1CCC[C@@H]2[C@@H](CC[C@@]3(C)CC[C@H]([C@H](C)C(=O)O)OO3)[C@H](C)CC[C@@]12C [SIGMOSCEPTRELLIN B],0.2 µg/mL,IC50 (Trypanosoma brucei): 0.2 µg/mL
